Assays:
Type in all cases: cell-based
HepG2 = test: Antiproliferative SRB assay, HepG2; settings: Homo sapiens, HepG2, 72 h, read-out: HepG2 IC50 (μM) ± SD
In short: (§1)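 Cells from ATCC, grown in RPMI-1640 with 10% heat-inactivated FBS and penicillin–streptomycin at 37 °C, 5% CO2. They were trypsinized and seeded 24 h before treatment. Test compound was given at 0.01, 0.1, 1, 10 and 100 μg mL−1 for 72 h beside untreated controls. Cells were fixed in 10% TCA (1 h, 4 °C), stained with 0.4% SRB (10 min, dark), rinsed in 1% acetic acid, dissolved in Tris–HCl, and read at 540 nm.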

EA.hy926 = test: SRB assay on normal cells EA.hy926; settings: Homo sapiens, EA.hy 926, 72 h, read-out: EA.hy926 IC50 (μM) ± SD
In short: as §1

HCT116 = test: Antiproliferative SRB assay, HCT116; settings: Homo sapiens, HCT-116, 72 h, read-out: HCT116 IC50 (μM) ± SD
In short: as §1

MCF-7 = test: Antiproliferative SRB assay, MCF-7; settings: Homo sapiens, MCF7, 72 h, read-out: MCF-7 IC50 (μM) ± SD
In short: as §1

Row | IC50 (HepG2) | IC50 (HCT116) | IC50 (MCF-7) | Structure (SMILES) | IC50 (EA.hy926)
1 | 9.9 µM | 6.5 µM | 10.3 µM | N#CCC(=O)NNc1nc(-c2ccccc2)cs1 [compound 7, 2-cyano-N′-(4-phenylthiazol-2-yl)acetohydrazide] | 11.6 µM
2 | 1.6 µM | 1.9 µM | 2.1 µM | COc1cccc2c1C(=O)c1c(O)c3c(c(O)c1C2=O)C[C@@](O)(C(=O)CO)C[C@@H]3O[C@H]1C[C@H](N)[C@H](O)[C@H](C)O1 [Doxorubicin, reference compound] | 1.7 µM
3 | 36.5 µM | 82.5 µM | 72.9 µM | O=C(NNc1nc(-c2ccccc2)cs1)c1cc2ccccc2oc1=O [6a, 2-Oxo-N′-(4-phenylthiazol-2-yl)-2H-chromene-3-carbohydrazide] | 31.9 µM
